Measured values published in paper PMC9037808 (RSC Advances, 2021).
Read-outs that look alike come from different tables or passages of the source.

Key:
Type in all cases: cell-based
NCI-H520 [1] = assay: MTT cytotoxicity assay, NCI-H520; conditions: read-out: IC50, NCI-H520
Procedure, shortened: (§1)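 Cells were grown at 37 °C in 5% CO2: HeLa and NRK-52E in DMEM, NCI-H520 in RPMI, each with 10% heat-inactivated FBS plus penicillin/streptomycin/amphotericin B. They were seeded at 10^4 cells/well in triplicate and left 24 h. Test compound (5–300 μM) was added for 24 h, then removed with a PBS wash. MTT was added for 3 h, formazan dissolved in DMSO, and A570 read. IC50 came from nonlinear regression of survival curves, shown as mean ± SE of triplicate independent analyses.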

HeLa [2] = assay: MTT cytotoxicity assay, HeLa; conditions: read-out: IC50, HeLa
Procedure, shortened: as §1

NRK-52E = assay: MTT cytotoxicity assay, NRK-52E; conditions: read-out: IC50, NRK-52E, 24 h treatment, normal rat kidney epithelial cell line
Procedure, shortened: as §1

NCI-H520 [3] = assay: Apoptosis, Muse Annexin V & Dead cell kit, NCI-H520; conditions: IC50 dose; untreated 7.15%
HeLa [4] = assay: Apoptosis, Muse Annexin V & Dead cell kit, HeLa; conditions: IC50 dose (12.59 μM 4a, 11.26 μM 7b), 24 h; untreated 8.05%
[5] = MTT, 24 h treatment, mean of three independent experiments

Row | Compound | IC50 (NCI-H520 [1]; Homo sapiens, NCI-H520, 24 h) | IC50 (HeLa [2]; Homo sapiens, HeLa, 24 h) | other results
1 | O=c1[nH]cc(F)c(=O)[nH]1 [5-Fluorouracil, reference compound] | 8.36 ± 0.45 µM | 55.7 ± 2.1 µM | –
2 | N.N.[Cl][Pt][Cl] [Cis-platin, reference compound] | – | – | IC50 (NRK-52E): 12.9 ± 0.4 µM; IC50 (NCI-H520 [1]; [5]): 10.4 ± 1.35 µM; IC50 (HeLa [2]; [5]): 7.75 ± 0.42 µM
3 | CCn1c2ccccc2c2cc(/C=C/C(=O)c3cc4ccccc4oc3=O)ccc21 [Compound 3a, (E)-3-(3-(9-Ethyl-9H-carbazol-3-yl)acryloyl)-2H-chromen-2-one] | 120 ± 3.78 µM | 132 ± 5.16 µM | –
4 | CCn1c2ccccc2c2cc(/C=C/C(=O)c3cc4cccc(OC)c4oc3=O)ccc21 [Compound 3b, (E)-3-(3-(9-Ethyl-9H-carbazol-3-yl)acryloyl)-8-methoxy-2H-chromen-2-one] | 103 ± 4.78 µM | 119 ± 6.88 µM | –
5 | CCn1c2ccccc2c2cc(/C=C/C(=O)c3cc4c(ccc5ccccc54)oc3=O)ccc21 [Compound 3c, (E)-2-(3-(9-Ethyl-9H-carbazol-3-yl)acryloyl)-3H-benzo[f]chromen-3-one] | 133 ± 4.75 µM | 142 ± 7.77 µM | –
6 | CCn1c2ccccc2c2cc(C3CC(c4cc5ccccc5oc4=O)=NN3C(N)=O)ccc21 (stereo not drawn) [Compound 4a, 5-(9-Ethyl-9H-carbazol-3-yl)-3-(2-oxo-2H-chromen-3-yl)-4,5-dihydro-1H-pyrazole-1-carboxamide] | 11.3 ± 0.45 µM | 12.59 ± 0.1 µM | apoptotic cell death, NCI-H520 (NCI-H520 [3]): 18%; apoptotic cells, HeLa (HeLa [4]): 25.5%
7 | CCn1c2ccccc2c2cc(C3CC(c4cc5cccc(OC)c5oc4=O)=NN3C(N)=O)ccc21 (stereo not drawn) [Compound 4b, 5-(9-Ethyl-9H-carbazol-3-yl)-3-(8-methoxy-2-oxo-2H-chromen-3-yl)-4,5-dihydro-1H-pyrazole-1-carboxamide] | 22.5 ± 2.15 µM | 29.8 ± 1.85 µM | –
8 | CCn1c2ccccc2c2cc(C3CC(c4cc5c(ccc6ccccc65)oc4=O)=NN3C(N)=O)ccc21 (stereo not drawn) [Compound 4c, 5-(9-Ethyl-9H-carbazol-3-yl)-3-(3-oxo-3H-benzo[f]chromen-2-yl)-4,5-dihydro-1H-pyrazole-1-carboxamide] | 55.6 ± 1.93 µM | 43.5 ± 1.02 µM | –
9 | CCn1c2ccccc2c2cc(C3CC(c4cc5ccccc5oc4=O)=NN3c3ccccc3)ccc21 (stereo not drawn) [Compound 5a, 3-(5-(9-Ethyl-9H-carbazol-3-yl)-1-phenyl-4,5-dihydro-1H-pyrazol-3-yl)-2H-chromen-2-one] | 81.2 ± 1.46 µM | 92.5 ± 4.25 µM | –
10 | CCn1c2ccccc2c2cc(C3CC(c4cc5cccc(OC)c5oc4=O)=NN3c3ccccc3)ccc21 (stereo not drawn) [Compound 5b, 3-(5-(9-Ethyl-9H-carbazol-3-yl)-1-phenyl-4,5-dihydro-1H-pyrazol-3-yl)-8-methoxy-2H-chromen-2-one] | 62.7 ± 1.63 µM | 39 ± 0.46 µM | –
11 | CCn1c2ccccc2c2cc(C3CC(c4cc5c(ccc6ccccc65)oc4=O)=NN3c3ccccc3)ccc21 (stereo not drawn) [Compound 5c, 2-(5-(9-Ethyl-9H-carbazol-3-yl)-1-phenyl-4,5-dihydro-1H-pyrazol-3-yl)-3H-benzo[f] chromen-3-one] | 83.6 ± 1.2 µM | 55 ± 0.96 µM | –
12 | CCn1c2ccccc2c2cc(C3CC(c4cc5ccccc5oc4=O)=NN3c3ccc(C)cc3)ccc21 (stereo not drawn) [Compound 6a, 3-(5-(9-Ethyl-9H-carbazol-3-yl)-1-(p-tolyl)-4,5-dihydro-1H-pyrazol-3-yl)-2H-chromen-2-one] | 38.3 ± 0.78 µM | 67 ± 1.87 µM | –
13 | CCn1c2ccccc2c2cc(C3CC(c4cc5cccc(OC)c5oc4=O)=NN3c3ccc(C)cc3)ccc21 (stereo not drawn) [Compound 6b, 3-(5-(9-Ethyl-9H-carbazol-3-yl)-1-(p-tolyl)-4,5-dihydro-1H-pyrazol-3-yl)-8-methoxy-2H-chromen-2-one] | 30 ± 0.33 µM | 30.8 ± 0.5 µM | –
14 | CCn1c2ccccc2c2cc(C3CC(c4cc5c(ccc6ccccc65)oc4=O)=NN3c3ccc(C)cc3)ccc21 (stereo not drawn) [Compound 6c, 2-(5-(9-Ethyl-9H-carbazol-3-yl)-1-(p-tolyl)-4,5-dihydro-1H-pyrazol-3-yl)-3H-benzo[f] chromen-3-one] | 61.7 ± 1.48 µM | 57.5 ± 1.32 µM | –
15 | CCn1c2ccccc2c2cc(C3CC(c4cc5ccccc5oc4=O)=NN3c3cccc(Cl)c3)ccc21 (stereo not drawn) [Compound 7a, 3-(1-(3-Chlorophenyl)-5-(9-ethyl-9H-carbazol-3-yl)-4,5-dihydro-1H-pyrazol-3-yl)-2H-chromen-2-one] | 14.3 ± 0.21 µM | 33.4 ± 0.64 µM | –
16 | CCn1c2ccccc2c2cc(C3CC(c4cc5cccc(OC)c5oc4=O)=NN3c3cccc(Cl)c3)ccc21 (stereo not drawn) [Compound 7b, 3-(1-(3-Chlorophenyl)-5-(9-ethyl-9H-carbazol-3-yl)-4,5-dihydro-1H-pyrazol-3-yl)-8-methoxy-2H-chromen-2-one] | 9.13 ± 0.08 µM | 11.4 ± 0.24 µM | apoptotic cell death, NCI-H520 (NCI-H520 [3]): 16.10%; apoptotic cells, HeLa (HeLa [4]): 24%
17 | CCn1c2ccccc2c2cc(C3CC(c4cc5c(ccc6ccccc65)oc4=O)=NN3c3cccc(Cl)c3)ccc21 (stereo not drawn) [Compound 7c, 2-(1-(3-Chlorophenyl)-5-(9-ethyl-9H-carbazol-3-yl)-4,5-dihydro-1H-pyrazol-3-yl)-3H-benzo[f]chromen-3-one] | 20.8 ± 0.27 µM | 29 ± 0.84 µM | –
18 | CCn1c2ccccc2c2cc(C3CC(c4cc5ccccc5oc4=O)=NN3C(C)=O)ccc21 (stereo not drawn) [Compound 8a, 3-(1-Acetyl-5-(9-ethyl-9H-carbazol-3-yl)-4,5-dihydro-1H-pyrazol-3-yl)-2H-chromen-2-one] | 62.5 ± 1.95 µM | 43.2 ± 0.52 µM | –
19 | CCn1c2ccccc2c2cc(C3CC(c4cc5cccc(OC)c5oc4=O)=NN3C(C)=O)ccc21 (stereo not drawn) [Compound 8b, 3-(1-Acetyl-5-(9-ethyl-9H-carbazol-3-yl)-4,5-dihydro-1H-pyrazol-3-yl)-8-methoxy-2H-chromen-2-one] | 54.7 ± 0.65 µM | 76.8 ± 1.45 µM | –
20 | CCn1c2ccccc2c2cc(C3CC(c4cc5c(ccc6ccccc65)oc4=O)=NN3C(C)=O)ccc21 (stereo not drawn) [Compound 8c, 2-(1-Acetyl-5-(9-ethyl-9H-carbazol-3-yl)-4,5-dihydro-1H-pyrazol-3-yl)-3H-benzo[f]chromen-3-one] | 77.61 ± 0.34 µM | 55.9 ± 1.3 µM | –
